Results gathered from unrelated publications.
Compare with care: the assays were run in different laboratories.
Observed: cell growth or viability

Oc1ccccc1CN=CCNc1ccnc2cc(Cl)ccc12  IC50 (CHO; MTT): > 300000 nM
C=C(C)C(=O)Nc1ccc(-c2c(-c3ccc(Oc4nccc(C)n4)c(F)c3)c3c(N)ncnc3n2C)cc1  IC50 (SNU-16; ATP luminescence; 96 h): 3.25 nM
NCCOc1cc(C(=O)Nc2cc(OCCN)c3ccccc3n2)nc(C(=O)Nc2cc(OCCN)c3ccccc3n2)c1  IC50 (HT-1080; ATP luminescence; 72 h): 600 nM
C=CC(=O)Nc1ccc(CCn2cc(C[C@@]3(O)C[C@@H]4c5cc(OCc6cc(C)cc(C)c6)c(OCc6cc(C)cc(C)c6)cc5CCN4[C@@H](C)C3)nn2)cc1  IC50 (GES1; MTT; 48 h): 730 nM
COc1cc(Nc2nccc(-c3cnn4nc(OC)ccc34)n2)cc(C(F)(F)F)c1  IC50 (SK-N-MC; ATP luminescence): 130 nM
CCCCCC/N=C1\c2cc(C(N)=O)nc3c(N)c(Cl)c(N)c(c23)N1C  IC50 (HCC4017): 2870 nM
O=C1Nc2ccccc2C1=Cc1cc2ccc(Cl)cc2nc1Cl  IC50 (CHO; MTT; 72 h): 39200 nM
CN(C)CCOc1cc(NC(=O)c2cc(Cl)cc(C(=O)Nc3cc(OCCN(C)C)c4ccccc4n3)n2)nc2ccccc12  IC50 (HT-1080; ATP luminescence; 72 h): 2200 nM
COc1cccc2c1C(=O)c1c(O)c3c(c(O)c1C2=O)C[C@@](O)(C(=O)CO)C[C@@H]3O[C@H]1C[C@H](N)[C@H](O)[C@H](C)O1  IC50 (BHK; SRB; 48 h): 36400 nM
O=C(Nc1ccccc1CO)c1c[nH]c2ccc(Cl)cc12  IC50 (T24; MTT): 18000 nM
CC(=O)O[C@H]1C(=O)[C@@]2(C)[C@H]([C@H](OC(=O)c3ccccc3)[C@]3(O)C[C@H](OC(=O)[C@H](O)[C@@H](NC(=O)c4ccccc4)c4ccccc4)C(C)=C1C3(C)C)[C@]1(OC(C)=O)CO[C@@H]1C[C@@H]2O  IC50 (HCC1937; ATP luminescence; 72 h): > 2500 nM
COc1c(C)c(OC)c2c(c1C)OC(c1ccccc1)CC2=O (centres unmarked)  IC50 (SH-SY5Y; SRB; 72 h): > 50000 nM
CCN1C(=O)N(c2c(F)c(OC)cc(OC)c2F)Cc2cnc3[nH]c(CN4CCOCC4)cc3c21  IC50 (SNU-16; ATP luminescence; 96 h): 3.38 nM
CC(C)C[C@H](NC(=O)[C@H](Cc1ccccc1)NC(=O)c1cnccn1)B(O)O  IC50 (SK-N-MC; ATP luminescence): 7.8 nM
CC[C@H]1CN2CCc3cc(OC)c(OC)cc3[C@@H]2C[C@@H]1C[C@H]1NCCc2cc(OC)c(OC)cc21  IC50 (CHO; MTT): 250 nM
NCCCOc1cc(NC(=O)c2cc(OCc3c[nH]nn3)cc(C(=O)Nc3cc(OCCCN)c4ccccc4n3)n2)nc2ccccc12  IC50 (HT-1080; ATP luminescence; 72 h): 35200 nM
Cc1cc(C)cc(COc2cc3c(cc2OCc2cc(C)cc(C)c2)[C@H]2C[C@](O)(Cc4cn(Cc5ccc(-c6ccccc6)cc5)nn4)C[C@H](C)N2CC3)c1  IC50 (GES1; MTT; 48 h): 2220 nM
NCCOc1cc(C(=O)Nc2cc(OCCN3CCCC3)c3ccccc3n2)nc(C(=O)Nc2cc(OCCN3CCCC3)c3ccccc3n2)c1  IC50 (HT-1080; ATP luminescence; 72 h): 200 nM
CCCCN(Cc1ccc(C(=O)NO)cc1)C(=O)Nc1ccccc1  IC50 (SUP-B15; ATP luminescence; 72 h): 8660 nM
O=C(NCc1ccc(CO)cc1)c1c[nH]c2ccc(Cl)cc12  IC50 (T24; MTT): 17000 nM
NCCCOc1cc(NC(=O)c2cc(Cl)cc(C(=O)Nc3cc(OCCCN)c4ccccc4n3)n2)nc2ccccc12  IC50 (HT-1080; ATP luminescence; 72 h): 600 nM
O=[N+]([O-])c1ccc(NC(=S)NN=Cc2ccccn2)cc1  IC50 (BHK; SRB; 48 h): 54800 nM
O=C(Nc1cc(OCCN2CCCC2)c2ccccc2n1)c1cc(OCCN2CCCC2)cc(C(=O)Nc2cc(OCCN3CCCC3)c3ccccc3n2)n1  IC50 (HT-1080; ATP luminescence; 72 h): 2200 nM
Clc1ccc2c(NCCNCc3ccccn3)ccnc2c1  IC50 (CHO; MTT): 144000 nM
CCN1CCN(c2ccc(Nc3cc(N(C)C(=O)Nc4c(Cl)c(OC)cc(OC)c4Cl)ncn3)cc2)CC1  IC50 (NCI-H716; ATP luminescence; 96 h): 5.76 nM
O=C(Nc1cc(OCCN2CCCC2)c2ccccc2n1)c1cc(OCc2ccc(F)cc2)cc(C(=O)Nc2cc(OCCN3CCCC3)c3ccccc3n2)n1  IC50 (HT-1080; ATP luminescence; 72 h): 8500 nM
O=C1Nc2ccccc2C1=Cc1cc2ccccc2nc1Cl  IC50 (CHO; MTT; 72 h): > 100000 nM
NCCOc1cc(NC(=O)c2cc(OCc3ccc(F)cc3)cc(C(=O)Nc3cc(OCCN)c4ccccc4n3)n2)nc2ccccc12  IC50 (HT-1080; ATP luminescence; 72 h): 1600 nM
CCN(CC)CCCC(C)Nc1cnc(C(=O)Nc2cc(F)cc3cccnc23)cn1 (centres unmarked)  IC50 (Pan02; MTT): 4300 nM
COc1cccc2c1C(=O)c1c(O)c3c(c(O)c1C2=O)C[C@@](O)(C(=O)CO)C[C@@H]3O[C@H]1C[C@H](N)[C@H](O)[C@H](C)O1  IC50 (A 172; WST-1; 72 h): 40 nM
C[C@H](NC(=O)c1cccc2ccccc12)C(=O)Nc1ccccc1Oc1ccccc1  IC50 (SH-SY5Y): 4000 nM
CN1/C(=N/c2ccc(Cl)cc2)c2cc(C(N)=O)nc3c(N)c(Cl)c(N)c1c23  IC50 (HCC4017): 22900 nM
